Assay results reported in ChEMBL document CHEMBL5661970 (Cancer Res, 2006).
Active and inactive are the calls of the source. The calls are words filed in the database; no cut-off is given here.

Tests used:
Calu-6 [1] = experiment: Antitumor activity against human Calu-6 cells xenografted in RH-rnu/rnu athymic rat assessed as decrease in capillary permeability in tumor at 1.0 mg/kg, po measured on day 13 by DCE-MRI analysis relative to control; assay type: functional; parameters: scale not given: the % may be the effect or the level left
Calu-6 [2] = experiment: Antitumor activity against human Calu-6 cells xenografted in RH-rnu/rnu athymic rat assessed as tumor growth inhibition at 1.0 mg/kg, po administered […] by DCE-MRI analysis; assay type: functional, organism-based
How it was run: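 Calu-6 tumor-bearing athymic rats were randomized at 274-287 mm3 and dosed orally at 0.2 or 1.0 mg/kg or vehicle once daily on days 0-13. Tumor growth was followed by T2-weighted MRI at 1.5 T through day 21.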

[3] = Cmax in F344/N JcL-rnu athymic rat at 5 mg/kg, po measured upto 72 hrs by HPLC-MS/MS analysis; assay type: ADME, organism-based; conditions: in vivo
How it was run: (§1)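 Female F344/N JcL-rnu rats, four per group, single p.o. dose suspended in 0.5% methyl cellulose. Tail-vein blood sampled at set times to 72 h. Serum spiked with internal standard, deproteinated with acetonitrile, analysed by HPLC-MS/MS. Parameters derived by noncompartmental analysis.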

[4] = target: Receptor tyrosine-protein kinase erbB-4 (Homo sapiens, UniProt Q15303); experiment: Inhibition of ErbB4 (unknown origin) in presence of ATP
Chain of Receptor tyrosine-protein kinase erbB-4 (Q15303 whole entry): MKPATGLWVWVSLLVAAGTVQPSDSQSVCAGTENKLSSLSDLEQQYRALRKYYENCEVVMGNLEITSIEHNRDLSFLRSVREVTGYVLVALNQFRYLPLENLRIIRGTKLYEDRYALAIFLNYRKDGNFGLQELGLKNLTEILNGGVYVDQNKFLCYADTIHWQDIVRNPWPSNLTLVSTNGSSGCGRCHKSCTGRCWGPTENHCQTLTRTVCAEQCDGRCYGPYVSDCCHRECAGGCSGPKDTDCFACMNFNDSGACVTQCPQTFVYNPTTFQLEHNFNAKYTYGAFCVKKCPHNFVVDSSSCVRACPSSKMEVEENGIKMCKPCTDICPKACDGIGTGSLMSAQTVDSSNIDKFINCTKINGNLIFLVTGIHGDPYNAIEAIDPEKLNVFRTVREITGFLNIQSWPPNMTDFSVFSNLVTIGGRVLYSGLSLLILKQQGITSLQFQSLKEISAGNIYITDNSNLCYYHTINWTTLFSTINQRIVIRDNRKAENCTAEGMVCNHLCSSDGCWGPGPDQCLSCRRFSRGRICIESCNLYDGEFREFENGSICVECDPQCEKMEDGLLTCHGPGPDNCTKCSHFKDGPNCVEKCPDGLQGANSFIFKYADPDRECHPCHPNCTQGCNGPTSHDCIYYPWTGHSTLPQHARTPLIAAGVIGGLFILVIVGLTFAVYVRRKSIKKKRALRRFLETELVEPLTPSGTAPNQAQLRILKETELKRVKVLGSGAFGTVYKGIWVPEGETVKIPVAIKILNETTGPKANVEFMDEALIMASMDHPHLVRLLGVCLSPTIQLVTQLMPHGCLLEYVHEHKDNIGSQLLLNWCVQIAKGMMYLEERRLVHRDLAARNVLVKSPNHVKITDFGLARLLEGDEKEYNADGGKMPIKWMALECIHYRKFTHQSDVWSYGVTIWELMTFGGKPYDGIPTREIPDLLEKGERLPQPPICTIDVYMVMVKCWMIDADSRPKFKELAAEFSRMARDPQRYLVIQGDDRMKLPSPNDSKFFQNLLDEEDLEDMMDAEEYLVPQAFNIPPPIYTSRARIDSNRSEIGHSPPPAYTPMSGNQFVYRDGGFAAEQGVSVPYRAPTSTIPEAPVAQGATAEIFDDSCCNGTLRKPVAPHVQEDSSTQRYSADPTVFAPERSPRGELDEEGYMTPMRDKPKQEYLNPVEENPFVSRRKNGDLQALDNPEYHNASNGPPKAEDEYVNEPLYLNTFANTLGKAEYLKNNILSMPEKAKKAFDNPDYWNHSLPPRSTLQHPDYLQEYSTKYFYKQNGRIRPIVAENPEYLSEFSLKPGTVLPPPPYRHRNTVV

[5] = Apparent oral clearance in F344/N JcL-rnu athymic rat at 1 mg/kg, po measured upto 72 hrs by HPLC-MS/MS analysis; assay type: ADME, organism-based; conditions: in vivo; how it was run: as §1
[6] = target: Mitogen-activated protein kinase 1 (Homo sapiens, UniProt P28482); experiment: Inhibition of ERK2 phosphorylation in EGF-stimulated serum-starved human HUVEC cells by immunoblotting analysis; assay type: cell-based
Chain of Mitogen-activated protein kinase 1 (P28482 whole entry): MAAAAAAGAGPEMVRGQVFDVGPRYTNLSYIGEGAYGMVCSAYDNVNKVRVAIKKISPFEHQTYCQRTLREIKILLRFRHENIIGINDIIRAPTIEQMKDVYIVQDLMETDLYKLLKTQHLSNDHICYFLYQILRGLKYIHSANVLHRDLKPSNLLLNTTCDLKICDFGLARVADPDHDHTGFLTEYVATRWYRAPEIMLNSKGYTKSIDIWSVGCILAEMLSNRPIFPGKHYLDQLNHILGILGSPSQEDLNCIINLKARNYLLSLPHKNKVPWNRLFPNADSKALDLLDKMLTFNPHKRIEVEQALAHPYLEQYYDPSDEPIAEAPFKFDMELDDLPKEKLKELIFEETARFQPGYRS

[7] = Apparent oral clearance in F344/N JcL-rnu athymic rat at 0.04 mg/kg, po measured upto 72 hrs by HPLC-MS/MS analysis; assay type: ADME, organism-based; conditions: in vivo; how it was run: as §1
SK-OV-3 = experiment: Antitumor activity against human SK-OV-3 cells xenografted in gamma-irradiation induced RH-rnu/rnu athymic rat assessed as tumor growth inhibition at 1.0 mg/kg, po administered once daily for 2 weeks and measured on day 14 relative to control; assay type: functional; conditions: SK-OV-3, light or radiation study, 336 h, read-out: TGI
[8] = Cmax in F344/N JcL-rnu athymic rat at 0.04 mg/kg, po measured upto 72 hrs by HPLC-MS/MS analysis; assay type: ADME, organism-based; conditions: in vivo; how it was run: as §1
NCI-H460 = experiment: Antitumor activity against human NCI-H460 cells xenografted in gamma-irradiation induced RH-rnu/rnu athymic rat assessed as tumor growth inhibition at 1.0 mg/kg, po administered once daily for 2 weeks and measured on day 14 relative to control; assay type: functional; conditions: NCI-H460, light or radiation study, 336 h, read-out: TGI
How it was run: (§2)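 Rats were γ-irradiated with 7 Gy whole body, and 24 h later received s.c. tumor cells. Fragments (20-30 mg) from ~1,500 mm3 tumors were then implanted s.c. into irradiated athymic rats. Oral dosing at 0.2 or 1 mg/kg or vehicle ran once daily for 2 weeks from day 0. Tumors were measured with calipers twice weekly (length×width²×0.5). TGI% was taken versus vehicle on day 14 (BxPC-3: day 13), with an unpaired t test on RTV.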

[9] = Half life in F344/N JcL-rnu athymic rat at 5 mg/kg, po measured upto 72 hrs by HPLC-MS/MS analysis; assay type: ADME, organism-based; conditions: in vivo; how it was run: as §1
[10] = target: Platelet-derived growth factor receptor beta (Homo sapiens, UniProt P09619); experiment: Inhibition of PDGFR-beta phosphorylation in serum starved human NHDF cells incubated for 1 hr by immunoblotting analysis; assay type: cell-based
How it was run: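 Cells starved overnight in basic medium with 0.5% FBS, incubated 1 h with compound or 0.1% DMSO, then stimulated with human recombinant ligand for 5 min at 37°C. Lysates immunoprecipitated with receptor antibody and immunoblotted for phosphotyrosine. IC50 from nonlinear regression of percentage inhibition (n = 4).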

Calu-6 [11] = experiment: Antitumor activity against human Calu-6 cells xenografted in RH-rnu/rnu athymic rat assessed as larger enclosed median lumen area by the halos in tumor by measuring vessel diameter at 1 mg/kg, po administered for 14 days by H33342 dye based fluorescence microscopic analysis; assay type: functional; conditions: time 14 day
How it was run: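 Calu-6 tumor-bearing athymic rats, three per group, received oral drug at 0.2 or 1 mg/kg or vehicle on days 0-13. They were killed 1 min after i.v. H33342 at 20 mg/kg on day 13. 10 µm cryosections were cut from five tumor levels at least 200 µm apart and examined under UV epifluorescence. The major axis of fluorescent halos around vessels was measured by image analysis, with a Mann-Whitney test.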

BXPC-3 = experiment: Antitumor activity against human BXPC-3 cells xenografted in gamma-irradiation induced RH-rnu/rnu athymic rat assessed as tumor growth inhibition at 0.2 mg/kg, po administered once daily for 2 weeks and measured on day 13 relative to control; assay type: functional; conditions: BXPC-3, light or radiation study, 336 h, read-out: TGI; how it was run: as §2
A549 = experiment: Antitumor activity against human A549 cells xenografted in F344/N Jcl-rnu athymic rat assessed as reduction in number of CD31-positive cells in viable regions of tumor at 1.0 mg/kg, po administered once daily for 7 days by immunofluorescence staining analysis relative to control; conditions: time 7 day
[12] = target: Insulin-like growth factor 1 receptor (Homo sapiens, UniProt P08069); experiment: Inhibition of IGF-1R (unknown origin) in presence of ATP
Chain of Insulin-like growth factor 1 receptor (P08069 31-736 limits assumed): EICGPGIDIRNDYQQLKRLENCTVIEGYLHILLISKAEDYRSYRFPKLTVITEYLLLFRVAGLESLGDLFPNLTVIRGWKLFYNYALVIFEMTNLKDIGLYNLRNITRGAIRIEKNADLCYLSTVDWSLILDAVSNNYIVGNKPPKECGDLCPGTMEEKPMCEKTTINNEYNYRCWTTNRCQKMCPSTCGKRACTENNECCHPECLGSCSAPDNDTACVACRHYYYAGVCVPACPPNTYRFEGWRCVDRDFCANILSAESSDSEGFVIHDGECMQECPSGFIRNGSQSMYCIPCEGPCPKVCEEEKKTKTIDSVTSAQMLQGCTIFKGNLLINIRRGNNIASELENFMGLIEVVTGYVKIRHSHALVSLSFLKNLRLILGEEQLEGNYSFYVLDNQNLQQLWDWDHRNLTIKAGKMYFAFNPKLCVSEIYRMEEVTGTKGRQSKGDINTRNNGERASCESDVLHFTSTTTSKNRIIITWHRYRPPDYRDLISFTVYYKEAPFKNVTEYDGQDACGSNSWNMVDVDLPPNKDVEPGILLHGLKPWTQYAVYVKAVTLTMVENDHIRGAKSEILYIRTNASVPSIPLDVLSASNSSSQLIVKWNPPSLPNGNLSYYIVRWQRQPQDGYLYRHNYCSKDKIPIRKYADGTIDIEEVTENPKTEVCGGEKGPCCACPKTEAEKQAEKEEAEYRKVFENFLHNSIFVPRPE
Chain of Insulin-like growth factor 1 receptor (P08069 741-1367 limits assumed): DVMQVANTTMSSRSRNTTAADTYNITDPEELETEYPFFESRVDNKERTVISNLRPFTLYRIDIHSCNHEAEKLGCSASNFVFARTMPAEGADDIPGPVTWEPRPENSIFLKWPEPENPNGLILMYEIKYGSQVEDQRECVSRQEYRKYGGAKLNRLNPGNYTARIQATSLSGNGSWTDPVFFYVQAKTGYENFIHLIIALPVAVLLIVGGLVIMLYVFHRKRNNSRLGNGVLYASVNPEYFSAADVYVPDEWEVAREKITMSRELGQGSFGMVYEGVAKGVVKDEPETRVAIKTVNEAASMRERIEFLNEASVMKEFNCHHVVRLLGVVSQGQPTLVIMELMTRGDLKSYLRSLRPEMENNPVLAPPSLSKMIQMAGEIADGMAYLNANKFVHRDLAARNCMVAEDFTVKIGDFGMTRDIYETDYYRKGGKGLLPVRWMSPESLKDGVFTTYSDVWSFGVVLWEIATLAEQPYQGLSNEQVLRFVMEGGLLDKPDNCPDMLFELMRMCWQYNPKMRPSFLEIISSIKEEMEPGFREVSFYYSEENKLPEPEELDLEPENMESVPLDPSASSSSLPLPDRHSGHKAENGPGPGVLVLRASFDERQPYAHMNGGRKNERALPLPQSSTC
How it was run: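 Cell-free kinase assay using recombinant tyrosine kinases with 1 μmol/L ATP, run in quadruplicate. IC50 values determined.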

[13] = Cmax in F344/N JcL-rnu athymic rat at 0.2 mg/kg, po measured upto 72 hrs by HPLC-MS/MS analysis; assay type: ADME, organism-based; conditions: in vivo; how it was run: as §1
[14] = Apparent oral volume of distribution in F344/N JcL-rnu athymic rat at 1 mg/kg, po measured upto 72 hrs by HPLC-MS/MS analysis; assay type: ADME, organism-based; conditions: in vivo; how it was run: as §1
OVCAR-3 = experiment: Antitumor activity against human OVCAR-3 cells xenografted in gamma-irradiation induced RH-rnu/rnu athymic rat assessed as tumor growth inhibition at 1.0 mg/kg, po administered once daily for 2 weeks and measured on day 14 relative to control; assay type: functional; conditions: OVCAR-3, light or radiation study, 336 h, read-out: TGI; how it was run: as §2
SK-HEP1 = experiment: Antitumor activity against human SK-HEP1 cells xenografted in gamma-irradiation induced RH-rnu/rnu athymic rat assessed as tumor growth inhibition at 1.0 mg/kg, po administered once daily for 2 weeks and measured on day 14 relative to control; assay type: functional; conditions: SK-HEP1, light or radiation study, 336 h, read-out: TGI
[15] = AUC (0-infinity) in F344/N JcL-rnu athymic rat at 1 mg/kg, po measured upto 72 hrs by HPLC-MS/MS analysis; assay type: ADME, organism-based; conditions: in vivo
How it was run: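 Female athymic rats, four per group, given a single oral dose suspended in 0.5% methyl cellulose in water. Tail-vein blood was drawn at set times up to 72 h. Serum was spiked with internal standard, deproteinated with acetonitrile and analysed by HPLC-MS/MS. AUCinf came from noncompartmental analysis.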

With `COc1cc2nccc(Oc3ccc(NC(=O)Nc4cc(C)on4)c(Cl)c3)c2cc1OC` [TIVOZANIB] the Activity (Calu-6 [1]) was 61%, the Activity (Calu-6 [2]) was “Active” and the Cmax [3] was 2820 ng/mL. The IC50 [4] was > 1000 nM, the CL/F [5] was 2.2 mL/min/kg and the inhibition [6] was “inactive”. For the same compound, the CL/F [7] was 2.03 mL/min/kg, the inhibition in vivo at 1 mg/kg (SK-OV-3) was 99.2% and the Cmax [8] was 21.6 ng/mL. For the same compound, the inhibition in vivo at 1 mg/kg (NCI-H460) was 85.9%, the half-life [9] was 7.94 h and the IC50 [10] was […]. For the same compound, the Activity (Calu-6 [11]) was 65.8 um, the inhibition in vivo at 0.2 mg/kg (BXPC-3) was 60.7% and the Activity (A549) was 78.2%. For the same compound, the IC50 [12] was > 1000 nM, the Cmax [13] was 108 ng/mL and the Vd/F [14] was 1.54 L/kg. For the same compound, the inhibition in vivo at 1 mg/kg (OVCAR-3) was 98.5%, the inhibition in vivo at 1 mg/kg (SK-HEP1) was 89.9% and the AUC(0-inf) [15] was 7640 ng·h/mL.
